Results from ChEMBL document CHEMBL1759918, “2-Substituted 5,6-dimethyl-3-phenylsulfonyl-pyrazolo[1,5-a]pyrimidines: new series of highly potent and specific serotonin 5-HT6 receptor antagonists” (Eur J Med Chem, 2011).
The source made the active and inactive calls. The rule behind the calls is not given here.

Assays:
[1] = target: T1, 5-hydroxytryptamine receptor 6 (Homo sapiens, UniProt P50406); assay: Antagonist activity at human recombinant 5HT6 receptor expressed in HEK293 cells assessed as inhibition of serotonin-induced cAMP production after 2 hrs; assay type: functional, cell-based
T1 sequence (P50406 whole entry): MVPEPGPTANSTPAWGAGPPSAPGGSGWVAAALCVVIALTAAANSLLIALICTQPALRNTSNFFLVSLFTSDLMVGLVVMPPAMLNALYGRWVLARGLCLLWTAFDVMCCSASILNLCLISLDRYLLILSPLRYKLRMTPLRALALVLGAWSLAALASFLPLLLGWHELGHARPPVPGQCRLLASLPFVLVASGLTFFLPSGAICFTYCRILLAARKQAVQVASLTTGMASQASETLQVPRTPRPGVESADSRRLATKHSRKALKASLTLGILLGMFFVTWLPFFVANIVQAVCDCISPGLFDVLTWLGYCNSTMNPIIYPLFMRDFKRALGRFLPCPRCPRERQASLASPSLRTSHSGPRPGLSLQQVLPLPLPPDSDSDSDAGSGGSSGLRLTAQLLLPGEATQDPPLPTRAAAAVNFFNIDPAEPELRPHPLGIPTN
In short: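 Tetracycline-induced (1 ug/mL, day before) T-Rex HEK cells expressing 5-HT6R, EDTA-harvested, in HBSS/5 mM HEPES pH 7.4/0.05% BSA with IBMX; ~4000 cells/well. Compound premixed with serotonin (final 10 nM, 0.32% DMSO), 2 h; cAMP by LANCE kit. Duplicates; 4-parameter IC50; Ki = IC50/(1+[Ag]/EC50), serotonin EC50 measured on same plates.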

[2] = Binding affinity to imidazoline I2 receptor at 10 uM by radioligand binding assay
In short: (§1)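 Panel screen of 56 targets (GPCRs, ion channels, transporters) run by a contract lab under its own protocols; each target scored by competition of a single 10 µM compound concentration with its target-specific radioligand, given as percent displacement; duplicates, mean ± SD.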

Homo sapiens = organism: Homo sapiens; assay: Ratio of Ki for human recombinant 5HT6 receptor to Ki for human recombinant 5HT2B receptor
[3] = target: Adenosine receptor A1 (Homo sapiens) (UniProt P30542); assay: Binding affinity to Adenosinergic A1 receptor at 10 uM by radioligand binding assay
In short: (§2)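 Outsourced competitive radioligand displacement against target-specific labelled ligands, using the contractor's own protocol for each target. Single test concentration; duplicates, mean ± SD.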

[4] = target: Neuropeptide Y receptor type 1 (Homo sapiens) (UniProt P25929); assay: Binding affinity to Neuropeptide Y Y1 receptor at 10 uM by radioligand binding assay; in short: as §2
[5] = target: Histamine H1 receptor (Homo sapiens) (UniProt P35367); assay: Binding affinity to Histaminergic H1 receptor at 10 uM by radioligand binding assay; in short: as §2
[6] = target: Alpha-2A adrenergic receptor (Homo sapiens) (UniProt P08913); assay: Binding affinity to Adrenergic alpha2A receptor at 10 uM by radioligand binding assay; in short: as §2
[7] = Binding affinity to NMDA receptor glycine binding site at 10 uM by radioligand binding assay; in short: as §2
[8] = target: Voltage-gated inwardly rectifying potassium channel KCNH2 (Homo sapiens, UniProt Q12809); assay: Antagonist activity at human ERG by patch clamp method; assay type: functional
[9] = target: Cyclin-dependent kinase 5 (Homo sapiens) (UniProt Q00535); assay: Binding affinity to CDK5 at 10 uM by radioligand binding assay; in short: as §2
Sequence of Cyclin-dependent kinase 5 (Homo sapiens) (Q00535 whole entry, looked up): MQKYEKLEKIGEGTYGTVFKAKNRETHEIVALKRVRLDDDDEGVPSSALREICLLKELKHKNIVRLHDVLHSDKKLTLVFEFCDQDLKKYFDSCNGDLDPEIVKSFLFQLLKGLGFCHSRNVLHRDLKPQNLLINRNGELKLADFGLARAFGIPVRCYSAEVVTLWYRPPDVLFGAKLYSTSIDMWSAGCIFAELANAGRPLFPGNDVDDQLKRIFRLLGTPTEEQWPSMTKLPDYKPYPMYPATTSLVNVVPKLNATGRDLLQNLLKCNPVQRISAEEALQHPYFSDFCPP

[10] = target: Sodium- and chloride-dependent glycine transporter 2 (Homo sapiens) (UniProt Q9Y345); assay: Binding affinity to Glycine transporter at 10 uM by radioligand binding assay; in short: as §2
[11] = target: Muscarinic acetylcholine receptor M1 (Homo sapiens) (UniProt P11229); assay: Binding affinity to Muscarinic M1 receptor at 10 uM by radioligand binding assay; in short: as §2
Sequence of Muscarinic acetylcholine receptor M1 (Homo sapiens) (P11229 whole entry): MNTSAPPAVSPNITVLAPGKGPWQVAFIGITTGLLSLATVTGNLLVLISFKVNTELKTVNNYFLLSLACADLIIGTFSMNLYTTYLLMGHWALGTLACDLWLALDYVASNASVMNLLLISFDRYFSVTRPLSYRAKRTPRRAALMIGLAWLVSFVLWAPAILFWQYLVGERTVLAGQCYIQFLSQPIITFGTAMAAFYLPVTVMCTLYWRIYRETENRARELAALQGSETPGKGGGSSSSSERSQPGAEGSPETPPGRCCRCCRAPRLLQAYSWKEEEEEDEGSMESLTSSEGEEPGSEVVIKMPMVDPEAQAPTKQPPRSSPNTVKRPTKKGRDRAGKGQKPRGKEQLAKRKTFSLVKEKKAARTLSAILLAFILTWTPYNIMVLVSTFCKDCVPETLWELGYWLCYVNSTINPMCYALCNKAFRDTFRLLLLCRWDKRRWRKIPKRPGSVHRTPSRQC

[12] = target: Sodium-dependent dopamine transporter (Homo sapiens) (UniProt Q01959); assay: Binding affinity to Dopamine transporter at 10 uM by radioligand binding assay; in short: as §2
HEK293 = assay: Ratio of IC50 for human recombinant 5HT6 receptor expressed in human HEK293 cells to IC50 for human recombinant 5HT2B receptor expressed in human HEK293 cells; assay type: cell-based
In short: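 5-HT6 arm: tetracycline-induced (1 ug/mL, day before) T-Rex 5-HT6R-HEK cells, ~4000 cells/well in HBSS/5 mM HEPES pH 7.4/0.05% BSA, 500 µM IBMX final; compound with 10 nM serotonin, 2 h; cAMP by LANCE TR-FRET. 5-HT2B arm: Fura-2-loaded 5-HT2BR-HEK cells in cuvette, 340/380 nm excitation, 510 nm emission, response to 5 µM α-methylserotonin. IC50 from 4-parameter fits, duplicates.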

[13] = target: D(2) dopamine receptor (Homo sapiens) (UniProt P14416); assay: Binding affinity to Dopaminergic D2S receptor at 10 uM by radioligand binding assay; in short: as §2
Sequence of D(2) dopamine receptor (Homo sapiens) (P14416 whole entry): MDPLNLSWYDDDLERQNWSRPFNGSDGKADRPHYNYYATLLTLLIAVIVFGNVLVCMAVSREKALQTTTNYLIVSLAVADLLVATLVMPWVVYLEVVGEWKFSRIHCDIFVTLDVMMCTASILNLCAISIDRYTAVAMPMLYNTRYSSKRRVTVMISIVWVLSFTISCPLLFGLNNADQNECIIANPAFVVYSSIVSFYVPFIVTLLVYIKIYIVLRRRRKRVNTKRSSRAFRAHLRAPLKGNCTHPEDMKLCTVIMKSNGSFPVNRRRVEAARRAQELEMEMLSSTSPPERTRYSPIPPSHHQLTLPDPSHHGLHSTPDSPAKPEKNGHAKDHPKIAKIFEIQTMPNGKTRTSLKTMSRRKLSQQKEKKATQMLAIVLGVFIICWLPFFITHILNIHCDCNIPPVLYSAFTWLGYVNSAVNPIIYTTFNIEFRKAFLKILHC

[14] = Binding affinity to GABAA receptor flunitrazepam binding site at 10 uM by radioligand binding assay; in short: as §2
[15] = Binding affinity to Kainate receptor at 10 uM by radioligand binding assay; in short: as §2
[16] = target: Sodium-dependent noradrenaline transporter (Homo sapiens) (UniProt P23975); assay: Binding affinity to norepinephrine transporter at 10 uM by radioligand binding assay; in short: as §1
[17] = Binding affinity to GABA transporter at 10 uM by radioligand binding assay; in short: as §2
[18] = Binding affinity to Dopaminergic D4.2 receptor at 10 uM by radioligand binding assay; in short: as §2
[19] = target: Alpha-1D adrenergic receptor (Homo sapiens) (UniProt P25100); assay: Binding affinity to Adrenergic Alpha-1D receptor at 10 uM by radioligand binding assay; in short: as §2
[20] = target: D(1A) dopamine receptor (Homo sapiens) (UniProt P21728); assay: Binding affinity to Dopaminergic D1 receptor at 10 uM by radioligand binding assay; in short: as §2
[21] = target: 5-hydroxytryptamine receptor 1A (Homo sapiens) (UniProt P08908); assay: Binding affinity to 5HT1A receptor at 10 uM by radioligand binding assay; in short: as §2
Sequence of 5-hydroxytryptamine receptor 1A (Homo sapiens) (P08908 whole entry): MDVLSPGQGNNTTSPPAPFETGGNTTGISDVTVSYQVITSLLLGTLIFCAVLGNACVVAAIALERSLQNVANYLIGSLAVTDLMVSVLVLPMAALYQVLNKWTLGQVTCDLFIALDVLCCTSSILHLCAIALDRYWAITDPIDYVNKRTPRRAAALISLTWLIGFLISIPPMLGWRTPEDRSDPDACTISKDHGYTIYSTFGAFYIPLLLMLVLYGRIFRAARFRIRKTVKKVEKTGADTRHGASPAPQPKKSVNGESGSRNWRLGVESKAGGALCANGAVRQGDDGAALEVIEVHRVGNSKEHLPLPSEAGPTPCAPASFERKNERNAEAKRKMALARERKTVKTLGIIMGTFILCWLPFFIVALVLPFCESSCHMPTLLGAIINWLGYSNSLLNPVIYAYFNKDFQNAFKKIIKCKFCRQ

[22] = target: Death-associated protein kinase 2 (Homo sapiens) (UniProt Q9UIK4); assay: Binding affinity to DAPK2 at 10 uM by radioligand binding assay; in short: as §2
[23] = Binding affinity to NMDA receptor phencyclidine binding site at 10 uM by radioligand binding assay; in short: as §2
[24] = target: Muscarinic acetylcholine receptor M2 (Homo sapiens) (UniProt P08172); assay: Binding affinity to Muscarinic M2 receptor at 10 uM by radioligand binding assay; in short: as §2
Sequence of Muscarinic acetylcholine receptor M2 (Homo sapiens) (P08172 whole entry): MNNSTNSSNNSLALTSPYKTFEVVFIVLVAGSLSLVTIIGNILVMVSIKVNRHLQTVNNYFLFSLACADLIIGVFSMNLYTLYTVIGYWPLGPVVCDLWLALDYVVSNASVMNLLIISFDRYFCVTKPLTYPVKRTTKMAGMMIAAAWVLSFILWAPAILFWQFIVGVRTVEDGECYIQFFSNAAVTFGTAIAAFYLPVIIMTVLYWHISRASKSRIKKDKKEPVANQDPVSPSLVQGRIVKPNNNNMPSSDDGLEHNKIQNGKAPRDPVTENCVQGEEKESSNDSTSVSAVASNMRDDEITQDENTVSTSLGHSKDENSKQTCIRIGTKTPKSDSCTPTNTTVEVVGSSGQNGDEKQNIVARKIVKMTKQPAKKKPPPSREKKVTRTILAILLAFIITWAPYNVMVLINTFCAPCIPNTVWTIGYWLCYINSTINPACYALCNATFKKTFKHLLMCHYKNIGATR

[25] = Binding affinity to Dopaminergic D4.7 receptor at 10 uM by radioligand binding assay; in short: as §2
[26] = target: 5-hydroxytryptamine receptor 2C (Homo sapiens) (UniProt P28335); assay: Binding affinity to 5HT2C receptor at 10 uM by radioligand binding assay; in short: as §2
[27] = Binding affinity to Nicotinic receptor at 10 uM by radioligand binding assay; in short: as §2
[28] = target: Alpha-1B adrenergic receptor (Homo sapiens) (UniProt P35368); assay: Binding affinity to Adrenergic Alpha-1B receptor at 10 uM by radioligand binding assay; in short: as §2
[29] = target: 5-hydroxytryptamine receptor 1B (Homo sapiens) (UniProt P28222); assay: Binding affinity to 5HT1B receptor at 10 uM by radioligand binding assay; in short: as §2
Sequence of 5-hydroxytryptamine receptor 1B (Homo sapiens) (P28222 whole entry): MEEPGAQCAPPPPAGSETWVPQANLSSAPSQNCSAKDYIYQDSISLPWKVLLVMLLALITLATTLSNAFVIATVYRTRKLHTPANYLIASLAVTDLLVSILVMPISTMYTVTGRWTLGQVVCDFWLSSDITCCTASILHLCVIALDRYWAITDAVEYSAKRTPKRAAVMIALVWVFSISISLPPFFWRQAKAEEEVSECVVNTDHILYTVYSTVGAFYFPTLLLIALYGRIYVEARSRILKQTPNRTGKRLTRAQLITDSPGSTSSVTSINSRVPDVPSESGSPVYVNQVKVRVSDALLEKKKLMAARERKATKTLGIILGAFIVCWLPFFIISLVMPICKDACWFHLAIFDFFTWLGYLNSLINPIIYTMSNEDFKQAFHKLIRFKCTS

[30] = target: Sigma non-opioid intracellular receptor 1 (Homo sapiens) (UniProt Q99720); assay: Binding affinity to sigma 1 receptor at 10 uM by radioligand binding assay; in short: as §1
[31] = target: Neuropeptide Y receptor type 2 (Homo sapiens) (UniProt P49146); assay: Binding affinity to Neuropeptide Y Y2 receptor at 10 uM by radioligand binding assay; in short: as §2
[32] = target: D(4) dopamine receptor (Homo sapiens) (UniProt P21917); assay: Binding affinity to Dopaminergic D4.4 receptor at 10 uM by radioligand binding assay; in short: as §2
[33] = Binding affinity to GABAB receptor at 10 uM by radioligand binding assay; in short: as §2
[34] = target: D(3) dopamine receptor (Homo sapiens) (UniProt P35462); assay: Binding affinity to Dopaminergic D3 receptor at 10 uM by radioligand binding assay; in short: as §2
[35] = target: T1, 5-hydroxytryptamine receptor 6; assay: Displacement of [3H]lysergic acid diethylamide from human recombinant 5HT6 receptor
[36] = target: Sodium-dependent serotonin transporter (Homo sapiens) (UniProt P31645); assay: Binding affinity to Serotonin transporter at 10 uM by radioligand binding assay; in short: as §1
[37] = target: Adenosine receptor A2a (Homo sapiens) (UniProt P29274); assay: Binding affinity to Adenosinergic A2A receptor at 10 uM by radioligand binding assay; in short: as §2
[38] = Binding affinity to Potassium channel at 10 uM by radioligand binding assay; in short: as §1
[39] = Binding affinity to L-type calcium channel bezothiazepine binding site at 10 uM by radioligand binding assay; in short: as §2
[40] = target: 5-hydroxytryptamine receptor 3A (Homo sapiens) (UniProt P46098); assay: Binding affinity to 5HT3 receptor at 10 uM by radioligand binding assay; in short: as §2
[41] = target: Substance-P receptor (Homo sapiens) (UniProt P25103); assay: Binding affinity to tachykinin NK1 receptor at 10 uM by radioligand binding assay; in short: as §1
[42] = Binding affinity to GABAA receptor Ro-15-1788 binding site at 10 uM by radioligand binding assay; in short: as §2
[43] = target: Death-associated protein kinase 3 (Homo sapiens) (UniProt O43293); assay: Binding affinity to DAPK3 at 10 uM by radioligand binding assay; in short: as §2
[44] = target: Mitogen-activated protein kinase 8 (Homo sapiens) (UniProt P45983); assay: Binding affinity to MAPK8 at 10 uM by radioligand binding assay; in short: as §2
Sequence of Mitogen-activated protein kinase 8 (Homo sapiens) (P45983 whole entry): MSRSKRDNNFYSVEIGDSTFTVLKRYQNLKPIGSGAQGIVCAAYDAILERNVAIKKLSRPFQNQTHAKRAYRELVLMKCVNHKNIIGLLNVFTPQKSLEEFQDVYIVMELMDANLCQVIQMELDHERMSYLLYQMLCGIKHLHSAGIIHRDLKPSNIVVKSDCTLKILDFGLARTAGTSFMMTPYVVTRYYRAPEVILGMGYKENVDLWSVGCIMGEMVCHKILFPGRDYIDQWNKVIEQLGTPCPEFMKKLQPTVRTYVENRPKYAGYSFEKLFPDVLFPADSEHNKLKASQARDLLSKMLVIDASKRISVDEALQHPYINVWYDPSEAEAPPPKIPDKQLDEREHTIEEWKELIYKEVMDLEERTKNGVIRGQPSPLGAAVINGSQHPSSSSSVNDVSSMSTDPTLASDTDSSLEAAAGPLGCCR

[45] = Binding affinity to Sodium channel at 10 uM by radioligand binding assay; in short: as §1
[46] = Binding affinity to N-type calcium channel at 10 uM by radioligand binding assay; in short: as §2
[47] = target: Alpha-1A adrenergic receptor (Homo sapiens) (UniProt P35348); assay: Binding affinity to Adrenergic alpha1A receptor at 10 uM by radioligand binding assay; in short: as §2
Sequence of Alpha-1A adrenergic receptor (Homo sapiens) (P35348 whole entry): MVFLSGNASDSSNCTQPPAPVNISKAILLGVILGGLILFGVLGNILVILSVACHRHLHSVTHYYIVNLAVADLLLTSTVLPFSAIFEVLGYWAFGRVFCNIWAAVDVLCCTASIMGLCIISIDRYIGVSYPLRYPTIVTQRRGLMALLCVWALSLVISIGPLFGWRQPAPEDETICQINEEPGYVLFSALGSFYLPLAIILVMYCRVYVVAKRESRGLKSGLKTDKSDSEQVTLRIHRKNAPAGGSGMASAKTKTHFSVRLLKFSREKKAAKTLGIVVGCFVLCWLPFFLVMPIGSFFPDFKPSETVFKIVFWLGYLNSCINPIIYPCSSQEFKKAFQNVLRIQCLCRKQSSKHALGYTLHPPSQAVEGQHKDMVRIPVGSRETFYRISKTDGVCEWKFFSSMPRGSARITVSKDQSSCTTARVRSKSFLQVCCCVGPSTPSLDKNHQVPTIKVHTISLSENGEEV

[48] = Binding affinity to AMPA receptor at 10 uM by radioligand binding assay; in short: as §2
[49] = Binding affinity to sigma2 receptor at 10 uM by radioligand binding assay; in short: as §1
[50] = target: Muscarinic acetylcholine receptor M3 (Homo sapiens) (UniProt P20309); assay: Binding affinity to Muscarinic M3 receptor at 10 uM by radioligand binding assay; in short: as §2
Sequence of Muscarinic acetylcholine receptor M3 (Homo sapiens) (P20309 whole entry, looked up): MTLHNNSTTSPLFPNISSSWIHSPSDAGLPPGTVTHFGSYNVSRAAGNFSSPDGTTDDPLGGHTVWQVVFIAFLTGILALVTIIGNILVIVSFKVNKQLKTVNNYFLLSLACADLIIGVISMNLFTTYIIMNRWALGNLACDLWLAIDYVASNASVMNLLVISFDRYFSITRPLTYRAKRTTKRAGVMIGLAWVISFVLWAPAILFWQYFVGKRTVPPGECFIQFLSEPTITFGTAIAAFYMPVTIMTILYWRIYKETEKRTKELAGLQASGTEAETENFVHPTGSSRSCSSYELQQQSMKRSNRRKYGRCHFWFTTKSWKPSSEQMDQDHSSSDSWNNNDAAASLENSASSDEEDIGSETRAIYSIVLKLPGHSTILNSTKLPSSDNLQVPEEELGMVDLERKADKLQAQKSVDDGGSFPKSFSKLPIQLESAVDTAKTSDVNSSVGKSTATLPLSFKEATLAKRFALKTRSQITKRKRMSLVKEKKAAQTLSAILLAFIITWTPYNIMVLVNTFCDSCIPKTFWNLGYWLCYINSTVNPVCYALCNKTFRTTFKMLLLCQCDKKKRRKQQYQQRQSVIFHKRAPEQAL

[51] = target: Histamine H2 receptor (Homo sapiens) (UniProt P25021); assay: Binding affinity to Histaminergic H2 receptor at 10 uM by radioligand binding assay; in short: as §2
[52] = target: Histamine H3 receptor (Homo sapiens) (UniProt Q9Y5N1); assay: Binding affinity to Histaminergic H3 receptor at 10 uM by radioligand binding assay; in short: as §2
Sequence of Histamine H3 receptor (Homo sapiens) (Q9Y5N1 whole entry): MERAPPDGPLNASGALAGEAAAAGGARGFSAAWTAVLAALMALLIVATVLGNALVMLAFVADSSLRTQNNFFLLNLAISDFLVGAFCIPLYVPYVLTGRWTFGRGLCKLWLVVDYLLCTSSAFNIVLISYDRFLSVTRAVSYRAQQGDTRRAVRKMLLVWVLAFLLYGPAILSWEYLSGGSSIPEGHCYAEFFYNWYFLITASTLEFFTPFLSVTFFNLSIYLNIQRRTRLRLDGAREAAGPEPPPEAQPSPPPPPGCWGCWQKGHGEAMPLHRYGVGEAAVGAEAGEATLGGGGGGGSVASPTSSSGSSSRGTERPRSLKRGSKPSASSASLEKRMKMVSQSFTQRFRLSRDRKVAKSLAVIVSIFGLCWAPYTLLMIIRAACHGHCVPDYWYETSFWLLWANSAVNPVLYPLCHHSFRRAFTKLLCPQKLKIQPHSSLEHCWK

[53] = target: Death-associated protein kinase 1 (Homo sapiens) (UniProt P53355); assay: Binding affinity to DAPK1 at 10 uM by radioligand binding assay; in short: as §2
[54] = target: Mitogen-activated protein kinase 10 (Homo sapiens) (UniProt P53779); assay: Binding affinity to MAPK10 at 10 uM by radioligand binding assay; in short: as §2
[55] = target: D(2) dopamine receptor (Homo sapiens) (UniProt P14416); assay: Binding affinity to Dopaminergic D2L receptor at 10 uM by radioligand binding assay; in short: as §2
[56] = Binding affinity to L-type calcium channel dihydropyridine binding site at 10 uM by radioligand binding assay; in short: as §2

Structure (SMILES): Cc1cc(C)n2nc(C)c(S(=O)(=O)c3ccccc3)c2n1
- Ki [1]: 88.8 nM

Structure (SMILES): Cc1cc(C)n2nc(OCCN(C)C)c(S(=O)(=O)c3ccccc3)c2n1
- Ki [1]: 2200 nM

Structure (SMILES): CNc1nn2c(C)cc(C)nc2c1S(=O)(=O)c1ccccc1
- Activity [2]: inactive
- Ratio (Homo sapiens): 5000
- Activity [3]: inactive
- Activity [4]: inactive
- Activity [5]: inactive
- Activity [6]: inactive
- Activity [7]: inactive
- IC50 [8]: > 30000 nM
- Activity [9]: inactive
- Activity [10]: inactive
- Activity [11]: inactive
- Activity [12]: inactive
- Ratio (HEK293): 1000
- Activity [13]: inactive
- Activity [14]: inactive
- Activity [15]: inactive
- Activity [16]: inactive
- Activity [17]: inactive
- Activity [18]: inactive
- Activity [19]: inactive
- Activity [20]: inactive
- Activity [21]: inactive
- Activity [22]: inactive
- Activity [23]: inactive
- Activity [24]: inactive
- Activity [25]: inactive
- Activity [26]: inactive
- Activity [27]: inactive
- Activity [28]: inactive
- Activity [29]: inactive
- Activity [30]: inactive
- Activity [31]: inactive
- Activity [32]: inactive
- Activity [33]: inactive
- Activity [34]: inactive
- Ki [35]: 0.2 nM
- Activity [36]: inactive
- Activity [37]: inactive
- Activity [38]: inactive
- Activity [39]: inactive
- Activity [40]: inactive
- Activity [41]: inactive
- Activity [42]: inactive
- Activity [43]: inactive
- Activity [44]: inactive
- Activity [45]: inactive
- Activity [46]: inactive
- Activity [47]: inactive
- Activity [48]: inactive
- Activity [49]: inactive
- Activity [50]: inactive
- Activity [51]: inactive
- Activity [52]: inactive
- Activity [53]: inactive
- Activity [54]: inactive
- Activity [55]: inactive
- Activity [56]: inactive

Structure (SMILES): CSc1nn2c(C)cc(C)nc2c1S(=O)(=O)c1ccccc1
- Ki [35]: 2 nM

Structure (SMILES): Cc1cc(C)n2nc(N(C)C)c(S(=O)(=O)c3ccccc3)c2n1
- Ki [1]: 14.5 nM

Structure (SMILES): Cc1cc(C)n2nc(OCCO)c(S(=O)(=O)c3ccccc3)c2n1
- Ki [35]: 22.2 nM
- Ki [1]: 283 nM
